Results as given in ChEMBL document CHEMBL1255214, “Structure-based design of imidazo[1,2-a]pyrazine derivatives as selective inhibitors of Aurora-A kinase in cells” (Bioorg Med Chem Lett, 2010).

How the values were obtained:
[1] = test system: HeLa; assay: Growth inhibition of human HeLa cells; format: functional
In short: (§1)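 MTT read-out of cell growth, with GI50 taken from the resulting data.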

[2] = test system: HCT-116; assay: Growth inhibition of human HCT116 cells; format: functional; in short: as §1
[3] = target: T1, Aurora kinase A (Homo sapiens, UniProt O14965); assay: Inhibition of human aurora A
T1 sequence (O14965 whole entry): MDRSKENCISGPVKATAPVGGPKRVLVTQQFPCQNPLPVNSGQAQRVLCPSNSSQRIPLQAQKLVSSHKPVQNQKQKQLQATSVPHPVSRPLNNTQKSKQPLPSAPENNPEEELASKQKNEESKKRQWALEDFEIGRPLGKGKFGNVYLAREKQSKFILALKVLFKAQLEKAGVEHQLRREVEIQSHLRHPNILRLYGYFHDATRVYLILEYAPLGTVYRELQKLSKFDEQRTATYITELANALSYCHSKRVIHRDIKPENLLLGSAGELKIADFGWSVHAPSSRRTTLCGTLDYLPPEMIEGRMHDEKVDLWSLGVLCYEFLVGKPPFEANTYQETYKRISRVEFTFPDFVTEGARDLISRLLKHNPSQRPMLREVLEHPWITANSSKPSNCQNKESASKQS
In short: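 Recombinant human Aurora-A kinase; IC50 measured by either a Flashplate or a Filterplate assay. Values are means of two independent determinations, or mean (SD) where n >2; some are means of samples run in triplicate.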

[4] = target: T2, Aurora kinase A (Homo sapiens) (UniProt O14965); assay: Inhibition of human aurora A at 10 uM
T2 sequence (whole entry): T1 sequence (O14965 whole entry)
In short: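 Recombinant human Aurora-A kinase, tested at a single concentration; percent inhibition reported as mean of samples run in triplicate.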

[5] = species on record: Homo sapiens; assay: Selectivity ratio of IC50 for human aurora B to IC50 for human aurora A
[6] = target: Aurora kinase B (Homo sapiens, UniProt Q96GD4); assay: Inhibition of human aurora B
[7] = target: T3, Aurora kinase C (Homo sapiens, UniProt Q9UQB9); assay: Inhibition of human aurora C
T3 sequence (Q9UQB9 whole entry): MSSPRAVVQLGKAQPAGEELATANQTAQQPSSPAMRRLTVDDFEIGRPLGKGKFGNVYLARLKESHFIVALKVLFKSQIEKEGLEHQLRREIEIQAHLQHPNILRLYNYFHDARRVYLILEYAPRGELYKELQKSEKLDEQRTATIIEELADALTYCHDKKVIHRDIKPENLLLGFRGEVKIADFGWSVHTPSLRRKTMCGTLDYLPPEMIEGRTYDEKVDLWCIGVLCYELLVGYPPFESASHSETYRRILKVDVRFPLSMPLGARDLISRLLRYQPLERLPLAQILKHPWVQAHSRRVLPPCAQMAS
In short: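 Recombinant human Aurora-C kinase; IC50 measured by Filterplate assay.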

Aurora kinase B, sequence (Q96GD4 whole entry): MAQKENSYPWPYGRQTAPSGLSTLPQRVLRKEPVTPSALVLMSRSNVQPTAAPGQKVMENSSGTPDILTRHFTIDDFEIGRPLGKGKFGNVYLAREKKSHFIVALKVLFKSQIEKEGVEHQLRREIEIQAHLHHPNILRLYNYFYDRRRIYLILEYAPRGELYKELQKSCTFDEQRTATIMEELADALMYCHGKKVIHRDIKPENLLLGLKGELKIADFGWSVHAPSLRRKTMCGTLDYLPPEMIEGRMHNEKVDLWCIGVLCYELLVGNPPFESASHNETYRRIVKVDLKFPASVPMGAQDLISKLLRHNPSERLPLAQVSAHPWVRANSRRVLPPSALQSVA

| IC50 [3] [µM] | inhibition [4] [%] | SMILES | other results |
| --- | --- | --- | --- |
| 0.208 |  | Cc1cnc2c(Nc3ccc(N4CCOCC4)cc3)nc(-c3cccnc3)cn12 | GI50 [1]: 6.5 µM; GI50 [2]: 7.2 µM |
|  | 32 | COc1ccc(Nc2nc(-c3ccc(F)nc3)cn3ccnc23)cc1 |  |
|  |  | CS(=O)(=O)NCc1cccc(-c2cn3c(Cl)cnc3c(Nc3ccc(N4CCOCC4)cc3)n2)c1 | Ratio IC50 [5]: 70; IC50 [6]: 10.5 µM |
| 2.5 |  | CC(=O)Nc1ccc(Nc2nc(-c3cccnc3)cn3ccnc23)cc1 |  |
|  | 22 | COc1ccc(Nc2nc(-c3cccc(NC(=O)COc4ccccc4)c3)cn3ccnc23)cc1 |  |
| 6.7 |  | c1ccc(Nc2nc(-c3cccnc3)cn3ccnc23)cc1 |  |
|  | 41 | c1cncc(-c2cn3ccnc3c(NCc3ccc(N4CCOCC4)cc3)n2)c1 |  |
| 7.2 |  | COc1ccc(Nc2nc(-c3cccc(NC(=O)Nc4ccccc4)c3)cn3ccnc23)cc1 |  |
|  | 28 | COc1ccc(Nc2nc(-c3ccc(Cl)nc3)cn3ccnc23)cc1 |  |
|  |  | Clc1cnc2c(Nc3ccc(N4CCOCC4)cc3)nc(-c3cccnc3)cn12 | GI50 [1]: 28 µM; GI50 [2]: 3.9 µM; IC50 [7]: 1950 nM |
| 9.7 |  | COc1ccc(Nc2nc(-c3ccn(C)n3)cn3ccnc23)cc1 |  |
|  | 27 | CN(c1ccccc1)c1nc(-c2cccnc2)cn2ccnc12 |  |
| 4.2 |  | c1cncc(-c2cn3c(-c4cccnc4)cnc3c(Nc3ccc(N4CCOCC4)cc3)n2)c1 |  |
| 2.9 |  | COc1ccc(Nc2nc(-c3cccnc3)cn3ccnc23)cc1 |  |
| 6.7 |  | COc1ccc(Nc2nc(-c3cccc(NS(=O)(=O)c4ccc(OC)cc4)c3)cn3ccnc23)cc1 |  |
|  | 33 | c1cncc(-c2cn3ccnc3c(NCCN3CCOCC3)n2)c1 |  |
| 7.31 |  | COCC(=O)Nc1cccc(-c2cn3ccnc3c(Nc3ccc(OC)cc3)n2)c1 |  |
|  | 32 | OC1CCC(Nc2nc(-c3cccnc3)cn3ccnc23)CC1 (configuration not stated) |  |
| 4.5 |  | COc1ccc(Nc2nc(-c3cccc(NS(=O)(=O)c4cccnc4)c3)cn3ccnc23)cc1 |  |
| 7.9 |  | COc1ccc(NC(=O)Nc2cccc(-c3cn4ccnc4c(Nc4ccc(OC)cc4)n3)c2)cc1 |  |
| 2.12 |  | c1cncc(-c2cn3ccnc3c(Nc3ccc(N4CCOCC4)cc3)n2)c1 |  |
|  | 38 | COc1ccc(Nc2nc(-c3cnn(Cc4ccccc4)c3)cn3ccnc23)cc1 |  |
| 5.5 |  | Clc1ccc(Nc2nc(-c3cccnc3)cn3ccnc23)cc1 |  |
|  | 46 | COc1ccc(Nc2nc(-c3cccc(Cl)c3)cn3ccnc23)cc1 |  |
|  | 30 | COc1ccc(Nc2nc(-c3ccc(OC)nc3)cn3ccnc23)cc1 |  |
| 5.48 |  | COc1ccc(Nc2nc(-c3cccc(N)c3)cn3ccnc23)cc1 |  |
| 3.75 |  | O=C(Nc1ccc(Nc2nc(-c3cccnc3)cn3ccnc23)cc1)c1ccccc1 |  |
|  |  | O=C(O)c1ccc(Nc2ncc3c(n2)-c2ccc(Cl)cc2C(c2c(F)cccc2F)=NC3)cc1 | Ratio IC50 [5]: 90 |
| 0.152 |  | Brc1cnc2c(Nc3ccc(N4CCOCC4)cc3)nc(-c3cccnc3)cn12 | GI50 [1]: 13.4 µM; GI50 [2]: 2.3 µM |
|  | 35 | c1cncc(-c2cn3ccnc3c(NCc3ccc4c(c3)OCCO4)n2)c1 |  |
